{"source": "ChEMBL document CHEMBL3414506", "about": "(J Med Chem, 2015)", "key": {"[1]": {"molecular_target": "T1, Steroid 17-alpha-hydroxylase/17,20 lyase (Homo sapiens, UniProt P05093)", "T1 sequence (P05093 whole entry)": "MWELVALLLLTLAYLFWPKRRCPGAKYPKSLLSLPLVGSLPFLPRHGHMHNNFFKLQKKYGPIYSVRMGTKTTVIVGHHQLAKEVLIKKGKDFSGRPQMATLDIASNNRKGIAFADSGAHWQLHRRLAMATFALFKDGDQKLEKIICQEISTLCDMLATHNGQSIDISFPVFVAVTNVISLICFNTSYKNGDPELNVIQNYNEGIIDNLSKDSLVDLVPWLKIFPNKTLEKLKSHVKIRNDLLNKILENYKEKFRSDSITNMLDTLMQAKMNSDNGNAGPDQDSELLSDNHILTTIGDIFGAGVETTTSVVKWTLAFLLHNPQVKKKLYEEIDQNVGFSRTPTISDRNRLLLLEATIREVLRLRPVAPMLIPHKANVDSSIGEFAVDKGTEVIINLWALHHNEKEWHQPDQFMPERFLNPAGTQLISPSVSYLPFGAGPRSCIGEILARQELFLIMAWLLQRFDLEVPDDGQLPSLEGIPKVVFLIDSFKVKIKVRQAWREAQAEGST", "test": "Inhibition of human CYP17 expressed in Escherichia coli", "outline": "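Whole-cell assay: intact Escherichia coli cells expressing human CYP17 used as the enzyme source; inhibition expressed as IC50.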"}, "[2]": {"system": "Plasma", "test": "Retention time in mouse plasma by reverse phase HPLC method", "assay_type": "ADME, cell-free", "outline": "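Mouse plasma from male SCID mice dosed s.c. at 50 or 100 mg/kg, analysed by validated reverse-phase HPLC with an internal standard. Analyte resolved from the internal standard, a metabolite and endogenous plasma components. Calibration linear; inter- and intra-assay variability under 10%; detection limit 100 ng/mL.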"}, "[3]": {"molecular_target": "T1, Steroid 17-alpha-hydroxylase/17,20 lyase", "test": "Inhibition of human CYP17 up to 10 uM using 17alpha-hydroxypregnenolone substrate relative to control", "outline": "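CYP17 assay with 17α-hydroxypregnenolone substrate at 10 μM (Km 560 nM). Screening used 150 nM inhibitor, tested up to 10 μM. Values are the mean ± SDM of at least two experiments.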"}, "[4]": {"test": "Growth inhibition of human castration-resistant prostate cancer cells", "assay_type": "functional, cell-based", "conditions": "Cancer cell lines; call rule not given here"}, "[5]": {"system": "Mus musculus", "test": "Elimination half life in SCID mouse at 50 mg/kg, sc", "assay_type": "ADME, organism-based", "set-up": "dose 50 mg/kg, route subcutaneous", "conditions": "in vivo", "outline": "(§1)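 Male SCID mice were dosed subcutaneously at 50 or 100 mg/kg. Plasma levels were measured by reverse-phase HPLC against an internal standard, with a detection limit of 100 ng/mL and inter- and intra-assay variability under 10%. Parameters were calculated noncompartmentally from the plasma concentration–time profile.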"}, "[6]": {"system": "Mus musculus", "test": "Drug elimination constant in SCID mouse at 50 mg/kg, sc", "assay_type": "ADME, organism-based", "set-up": "dose 50 mg/kg, route subcutaneous", "conditions": "in vivo", "outline": "as §1"}, "[7]": {"test": "AUC in SCID mouse at 50 mg/kg, sc", "assay_type": "ADME, organism-based", "set-up": "dose 50 mg/kg, route subcutaneous", "conditions": "plasma", "outline": "as §1"}, "[8]": {"test": "Tmax in SCID mouse at 50 mg/kg, sc", "assay_type": "ADME, organism-based", "set-up": "dose 50 mg/kg, route subcutaneous", "conditions": "in vivo", "outline": "as §1"}, "[9]": {"test": "Cmax in SCID mouse at 50 mg/kg, sc", "assay_type": "ADME, organism-based", "set-up": "dose 50 mg/kg, route subcutaneous", "conditions": "in vivo", "outline": "as §1"}, "[10]": {"test": "Mean residence time in SCID mouse at 50 mg/kg, sc", "assay_type": "ADME, organism-based", "set-up": "dose 50 mg/kg, route subcutaneous", "conditions": "in vivo", "outline": "as §1"}, "[11]": {"system": "Mus musculus", "test": "Volume of distribution in SCID mouse at 50 mg/kg, sc", "assay_type": "ADME, organism-based", "set-up": "dose 50 mg/kg, route subcutaneous", "conditions": "in vivo", "outline": "as §1"}, "[12]": {"system": "Mus musculus", "test": "Elimination half life in SCID mouse at 100 mg/kg, sc", "assay_type": "ADME, organism-based", "set-up": "dose 100 mg/kg, route subcutaneous", "conditions": "in vivo", "outline": "as §1"}, "[13]": {"test": "AUC in SCID mouse at 100 mg/kg, sc", "assay_type": "ADME, organism-based", "set-up": "dose 100 mg/kg, route subcutaneous", "conditions": "plasma", "outline": "as §1"}, "[14]": {"test": "Tmax in SCID mouse at 100 mg/kg, sc", "assay_type": "ADME, organism-based", "set-up": "dose 100 mg/kg, route subcutaneous", "conditions": "in vivo", "outline": "as §1"}, "[15]": {"test": "Cmax in SCID mouse at 100 mg/kg, sc", "assay_type": "ADME, organism-based", "set-up": "dose 100 mg/kg, route subcutaneous", "conditions": "in vivo", "outline": "as §1"}, "[16]": {"test": "Mean residence time in SCID mouse at 100 mg/kg, sc", "assay_type": "ADME, organism-based", "set-up": "dose 100 mg/kg, route subcutaneous", "conditions": "in vivo", "outline": "as §1"}, "[17]": {"system": "Mus musculus", "test": "Volume of distribution in SCID mouse at 100 mg/kg, sc", "assay_type": "ADME, organism-based", "set-up": "dose 100 mg/kg, route subcutaneous", "conditions": "in vivo", "outline": "as §1"}, "[18]": {"system": "Plasma", "test": "Drug metabolism in mouse plasma assessed as retention time of metabolite by reverse phase HPLC method", "assay_type": "ADME, cell-free", "outline": "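Mouse plasma was analysed by reverse-phase HPLC after subcutaneous dosing. The parent compound, an internal standard, the metabolite and endogenous components were resolved by retention time.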"}, "[19]": {"test": "Clearance in SCID mouse at 50 mg/kg, sc", "assay_type": "ADME, organism-based", "set-up": "dose 50 mg/kg, route subcutaneous", "conditions": "in vivo", "outline": "as §1"}, "[20]": {"system": "LAPC4", "test": "Antitumor activity against human LAPC4 cells xenografted in SCID mouse assessed as reduction in tumor volume at 0.15 mmol/kg, sc dosed twice daily starting 1 day after tumor cell inoculation and measured after 16 weeks of treatment", "assay_type": "functional", "outline": "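3 × 10^7 LAPC-4 cells were injected subcutaneously into the dorsal flank of male SCID mice. From 1 day after inoculation, mice received 0.15 mmol/kg s.c. twice daily, alongside vehicle and castrated groups. The dose was cut by 78.6% for one interval, then resumed. Tumour volume was measured weekly, and percent change was computed after 16 weeks.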"}, "[21]": {"system": "LAPC4", "test": "Antitumor activity against human LAPC4 cells xenografted in SCID mouse assessed as tumor volume at 0.13 mmol/kg, sc dosed twice daily (reference value: 2410.28 mm3)", "assay_type": "functional"}, "[22]": {"system": "LAPC4", "test": "Antitumor activity against human LAPC4 cells xenografted in SCID mouse assessed as regression of tumor volume at 0.13 mmol/kg, sc dosed twice daily", "assay_type": "functional"}, "[23]": {"system": "LAPC4", "test": "Antitumor activity against human LAPC4 cells xenografted in SCID mouse with castration assessed as regression of tumor volume at 0.13 mmol/kg, sc dosed twice daily", "assay_type": "functional"}, "[24]": {"molecular_target": "T1, Steroid 17-alpha-hydroxylase/17,20 lyase", "test": "Inhibition of human CYP17 using 17alpha-hydroxypregnenolone substrate"}}, "data": [{"smiles": "C[C@]12CC[C@H](O)CC1=CC[C@@H]1[C@@H]2CC[C@]2(C)C(n3ccnc3)=CC[C@@H]12", "values": [{"measurement": "IC50", "setting": "[1]", "value": 50, "unit": "nM"}, {"measurement": "Retention_time", "setting": "[2]", "value": 11.5, "unit": "min"}]}, {"smiles": "C[C@]12CC[C@H](O)CC1=CC[C@@H]1[C@@H]2CC[C@]2(C)C(n3cnnn3)=CC[C@@H]12", "values": [{"measurement": "inhibition (INH)", "setting": "[3]", "value": "Not Active"}]}, {"smiles": "C[C@]12CC[C@H](O)CC1=CC[C@@H]1[C@@H]2CC[C@]2(C)C(n3cnc4ccccc43)=CC[C@@H]12", "note": "[GALETERONE]", "values": [{"measurement": "IC50", "setting": "[4]", "value": 2900, "unit": "nM"}, {"measurement": "beta t1/2", "setting": "[5]", "value": 44.17, "unit": "min"}, {"measurement": "Kel", "setting": "[6]", "value": 0.942, "unit": "h⁻¹"}, {"measurement": "AUC", "setting": "[7]", "value": 24000, "unit": "ng·h/mL"}, {"measurement": "Tmax", "setting": "[8]", "value": 30, "unit": "min"}, {"measurement": "Cmax", "setting": "[9]", "value": 16800, "unit": "ng/mL"}, {"measurement": "MRT", "setting": "[10]", "value": 65.4, "unit": "min"}, {"measurement": "Vd", "setting": "[11]", "value": 2.09899, "unit": "L/kg"}, {"measurement": "beta t1/2", "setting": "[12]", "value": 36.6, "unit": "min"}, {"measurement": "AUC", "setting": "[13]", "value": 30200, "unit": "ng·h/mL"}, {"measurement": "Tmax", "setting": "[14]", "value": 30, "unit": "min"}, {"measurement": "Cmax", "setting": "[15]", "value": 32200, "unit": "ng/mL"}, {"measurement": "MRT", "setting": "[16]", "value": 60.5, "unit": "min"}, {"measurement": "Vd", "setting": "[17]", "value": 3.27639, "unit": "L/kg"}, {"measurement": "Retention_time", "setting": "[2]", "value": 21.6, "unit": "min"}, {"measurement": "Retention_time", "setting": "[18]", "value": 17.3, "unit": "min"}, {"measurement": "CL/F", "setting": "[19]", "value": 33.1, "unit": "mL/min/kg"}, {"measurement": "inhibition in vivo at 150 µmol/kg", "setting": "[20]", "value": 93.8, "unit": "%"}, {"measurement": "Activity", "setting": "[21]", "value": 6.94, "unit": "mm3"}, {"measurement": "inhibition in vivo at 130 µmol/kg", "setting": "[22]", "value": 26.6, "unit": "%"}, {"measurement": "inhibition in vivo at 130 µmol/kg", "setting": "[23]", "value": 60.7, "unit": "%"}]}, {"smiles": "C[C@]12CC[C@H](O)CC1=CC[C@@H]1[C@@H]2CC[C@]2(C)C(n3ncnn3)=CC[C@@H]12", "values": [{"measurement": "inhibition (INH)", "setting": "[3]", "value": "Not Active"}]}, {"smiles": "C[C@]12CCC(=O)C=C1CC[C@@H]1[C@@H]2CC[C@]2(C)C(n3cncn3)=CC[C@@H]12", "values": [{"measurement": "IC50", "setting": "[24]", "value": 55, "unit": "nM"}, {"measurement": "Ki", "setting": "[24]", "value": 41, "unit": "nM"}]}, {"smiles": "C[C@]12CC[C@H](O)CC1=CC[C@@H]1[C@@H]2CC[C@]2(C)C(n3nccn3)=CC[C@@H]12", "values": [{"measurement": "inhibition (INH)", "setting": "[3]", "value": "Not Active"}]}, {"smiles": "CC(O)(CS(=O)(=O)c1ccc(F)cc1)C(=O)Nc1ccc(C#N)c(C(F)(F)F)c1", "note": "(centres undefined) [BICALUTAMIDE]", "values": [{"measurement": "IC50", "setting": "[4]", "value": 18000, "unit": "nM"}]}]}
